Measurements from different studies.
Lines come from different studies, so protocols differ.
SLCO1B3: Solute carrier organic anion transporter family member 1B3 (SLCO1B3, Homo sapiens, UniProt Q9NPD5)

`COc1ccnc(-c2nc3ccccn3c2N(C)c2ccc(F)cc2)c1` has a hepatocyte CLint of over 300 µL/min/10⁶ cells (metabolic stability; rat, hepatocytes).
The clearance of `Cc1ccc(C(=O)N(CCCN)[C@@H](c2oc3cc(Cl)ccc3c(=O)c2Cc2ccccc2)C(C)C)cc1` is reported as 24.8 mL/min (human, plasma; intravenous, 4 mg/m², single dose, patients, infusion).
With `CN(CCC(=O)O)C(=O)c1ccc2c(c1)CC[C@@H]1[C@@H]2CC[C@]2(C)C(c3cncc(F)c3)=CC[C@@H]12` the IC50 was 41 µM (SLCO1B3; transporter uptake, inhibitor).
`CN(C(=O)n1cnc(-c2ccc[n+]([O-])c2)c1)C1CCCCC1` gave an inhibition of 11% (SLCO1B3; transporter uptake, inhibitor; HEK293; 1 µg/mL).
With `O=C(O[C@H]1[C@@H]2C=CO[C@@H](O[C@@H]3O[C@H](CO)[C@@H](O)[C@H](O)[C@H]3O)[C@@H]2[C@@]2(CO)O[C@@H]12)c1ccc(O)cc1` the Km was 502 µM (SLCO1B3; transporter uptake, substrate; HEK293; 5 min).
`COc1cc(C(=O)NC2CCN(C)CC2)c(F)cc1Nc1ncc(C(F)(F)F)c(Oc2cccc3c2C(=O)N(C)C3)n1` gave a CL/F of 160 mL/min (human, plasma; oral, 200 mg, multiple doses, once daily, patients).
`Fc1cc(F)cc(Nc2c(-c3ccccn3)nc3ccccn23)c1` gave a microsomal CLint of 64 µL/min/mg (metabolic stability; human, liver microsomes; 3 µM, pH 7.4).
`C[C@H]1C[C@H]2[C@@H]3CCC4=CC(=O)C=C[C@]4(C)[C@@]3(Cl)[C@@H](O)C[C@]2(C)[C@@]1(O)C(=O)CO` has an IC50 of 1.4 µM (SLCO1B3; transporter uptake, inhibitor).
With `Clc1ccc(-c2c(-c3ccccn3)nc3n2CCC3)cc1` the microsomal CLint was 170 µL/min/mg (metabolic stability; human, liver microsomes; 3 µM, pH 7.4).
For `c1cnc2ccc(Nc3nc(NC4CC4)c4nc[nH]c4n3)cc2c1`, the CL/F was 3180 mL/min (human, plasma; oral, 50 mg/m², patients).
